Columns and labels:
[1] = AUClast in Beagle dog at 3 mg/kg, po administered via gavage by LC-MS/MS analysis; assay type: ADME, organism-based, Canis lupus familiaris; set-up: time 0 - last, route oral, dose 3 mg/kg; conditions: in vivo
Outline: (§1)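 Male beagle dogs (7–10 kg), fasted overnight and fed 4 h postdose, received the bis-hydrochloride salt at 3 mpk by oral gavage. Plasma concentrations by LC-MS/MS; Cmax and AUClast from the oral dose.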

[2] = Oral bioavailability in Beagle dog at 3 mg/kg administered via gavage by LC-MS/MS analysis; assay type: ADME, organism-based, Canis lupus familiaris; conditions: in vivo
Outline: (§2)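 Bis-hydrochloride salt given to male Sprague-Dawley rats (200–300 g) or male beagle dogs (7–10 kg), fasted overnight and fed 4 h postdose. IV dose 0.3 mg/kg (rat dorsal foot vein, dog cephalic vein) or PO gavage 3 mg/kg.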

[3] = Cmax in Beagle dog at 3 mg/kg, po administered via gavage by LC-MS/MS analysis; assay type: ADME, organism-based, Canis lupus familiaris; set-up: route oral, dose 3 mg/kg; conditions: in vivo; outline: as §1
[4] = Half life in Beagle dog at 0.3 mg/kg, iv by LC-MS/MS analysis; assay type: ADME, organism-based, Canis lupus familiaris; conditions: in vivo; for t1/2: 0.3 mg/kg; outline: as §2
[5] = Volume of distribution at steady state in Beagle dog at 0.3 mg/kg, iv by LC-MS/MS analysis; assay type: ADME, organism-based, Canis lupus familiaris; conditions: in vivo; for Vdss: 0.3 mg/kg; outline: as §2
[6] = AUClast in Sprague-Dawley rat at 3 mg/kg, po administered via gavage by LC-MS/MS analysis; assay type: ADME, organism-based; set-up: route oral, time 0 - last, dose 3 mg/kg; conditions: in vivo
Outline: (§3)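 Male Sprague-Dawley rats (200–300 g), fasted overnight and fed 4 h postdose, given the bis-hydrochloride salt at 3 mpk by oral gavage. Tail-vein blood into K2EDTA taken predose and at 0.083–24 h (0.083, 0.25, 0.5, 1, 2, 4, 8, 24 h). Plasma analysed by LC-MS/MS; Cmax and AUClast derived from the oral dose.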

[7] = Cmax in Sprague-Dawley rat at 3 mg/kg, po administered via gavage by LC-MS/MS analysis; assay type: ADME, organism-based; set-up: route oral, dose 3 mg/kg; conditions: in vivo; outline: as §3
[8] = Oral bioavailability in Sprague-Dawley rat at 3 mg/kg administered via gavage by LC-MS/MS analysis; assay type: ADME, organism-based; conditions: in vivo; outline: as §2
[9] = Half life in Sprague-Dawley rat at 0.3 mg/kg, iv by LC-MS/MS analysis; assay type: ADME, organism-based; conditions: in vivo; outline: as §2
[10] = Volume of distribution at steady state in Sprague-Dawley rat at 0.3 mg/kg, iv by LC-MS/MS analysis; assay type: ADME, organism-based; conditions: in vivo; outline: as §2
[11] = Intrinsic clearance in dog hepatocytes […] at 2 uM measured after 15 to 120 mins by LC-MS analysis; assay type: ADME, cell-based, Canis lupus familiaris, Hepatocyte; conditions: time 15-120 min
Outline: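 Hepatocytes at 2×10^6 viable cells/mL, mixed with an equal volume of 2 μM compound in KHB buffer. Incubated at 37 °C and quenched with ACN at 0, 15, 30, 60 and 120 min. Analysed by LC/MS, with percent remaining from peak area ratio to internal standard against 0 min. Half-life from a single-phase exponential fit.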

[12] = Permeability across basolateral to apical side in human Caco-2 cells at 10 uM measured after 90 mins by LC-MS/MS analysis; assay type: ADME, cell-based
Outline: (§4)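 Caco-2 monolayers grown 21–28 days on polycarbonate filter inserts, with TEER and Lucifer Yellow checked before and after. Compound at 10 μM in HBSS with 25 mM HEPES, pH 7.4. Run A→B and B→A at 37 °C for 90 min. Receiver and donor samples quantified by LC-MS/MS.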

[13] = Permeability across apical to basolateral side in human Caco-2 cells at 10 uM measured after 90 mins by LC-MS/MS analysis; assay type: ADME, cell-based; outline: as §4
[14] = rat, microsomes, 0.75 h, 1 µM
[15] = Clearance in Beagle dog at 0.3 mg/kg, iv by LC-MS/MS analysis; assay type: ADME, organism-based, Canis lupus familiaris; conditions: in vivo
Outline: (§5)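 Bis-hydrochloride salt dosed 0.3 mg/kg IV and 3 mg/kg PO (mouse: 3 mg/kg IV, 10 mg/kg PO); female CD-1 mice, male beagle dogs, male cynomolgus monkeys; monkeys and dogs fasted overnight and fed 4 h postdose. IV via tail (mouse) or cephalic vein; PO by oral (mouse) or nasal (monkey) gavage. K2EDTA plasma sampled predose to 24 h; LC-MS/MS. CL, Vdss, t1/2 from IV; F% from oral dose.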

[16] = Clearance in cynomolgus monkey at 0.3 mg/kg, iv by LC-MS/MS analysis; assay type: ADME, organism-based, Macaca fascicularis; conditions: in vivo; outline: as §5
[17] = Volume of distribution at steady state in cynomolgus monkey at 0.3 mg/kg, iv by LC-MS/MS analysis; assay type: ADME, organism-based, Macaca fascicularis; conditions: in vivo, read-out: Vdss; outline: as §5
[18] = Half life in cynomolgus monkey at 0.3 mg/kg, iv by LC-MS/MS analysis; assay type: ADME, organism-based, Macaca fascicularis; conditions: in vivo; outline: as §5
[19] = Oral bioavailability in cynomolgus monkey at 3 mg/kg administered via gavage by LC-MS/MS analysis; assay type: ADME, organism-based, Macaca fascicularis; conditions: in vivo; outline: as §5
[20] = Cmax in cynomolgus monkey at 3 mg/kg, po administered via gavage by LC-MS/MS analysis; assay type: ADME, organism-based, Macaca fascicularis; set-up: route oral, dose 3 mg/kg; conditions: in vivo
Outline: (§6)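 Male cynomolgus monkeys (3–5 kg), fasted overnight and fed 4 h postdose, dosed with the bis-hydrochloride salt at 3 mpk by nasal gavage. Blood from saphenous or cephalic vein into K2EDTA at predose and 0.083–24 h (0.083, 0.25, 0.5, 1, 2, 4, 8, 24 h). Plasma quantified by LC-MS/MS; Cmax and AUClast from the oral dose.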

[21] = AUClast in cynomolgus monkey at 3 mg/kg, po administered via gavage by LC-MS/MS analysis; assay type: ADME, organism-based, Macaca fascicularis; set-up: route oral, time 0 - last, dose 3 mg/kg; conditions: in vivo; outline: as §6
[22] = Volume of distribution at steady state in CD-1 mouse at 3 mg/kg, iv by LC-MS/MS analysis; assay type: ADME, organism-based; conditions: in vivo, read-out: Vdss; outline: as §5
[23] = Half life in CD-1 mouse at 3 mg/kg, iv by LC-MS/MS analysis; assay type: ADME, organism-based; conditions: in vivo; outline: as §5
[24] = Oral bioavailability in CD-1 mouse at 10 mg/kg administered via gavage by LC-MS/MS analysis; assay type: ADME, organism-based; conditions: in vivo; outline: as §5
[25] = Cmax in CD-1 mouse at 10 mg/kg, po administered via gavage by LC-MS/MS analysis; assay type: ADME, organism-based; set-up: route oral, dose 10 mg/kg; conditions: in vivo
Outline: (§7)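 Female CD-1 mice (20–30 g), food and water ad libitum, given the bis-hydrochloride salt at 10 mpk by oral gavage. Plasma quantified by LC-MS/MS; Cmax and AUClast from the oral dose.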

[26] = AUClast in CD-1 mouse at 10 mg/kg, po administered via gavage by LC-MS/MS analysis; assay type: ADME, organism-based; set-up: time 0 - last, route oral, dose 10 mg/kg; conditions: in vivo; outline: as §7
[27] = Free plasma concentration in NSG mouse xenografted with human H460 cells at 10 mg/kg, po administered as single dose via gavage measured after 8 hrs by LC-MS analysis; assay type: ADME, organism-based; conditions: in vivo
[28] = Free plasma concentration in NSG mouse xenografted with human H460 cells at 50 mg/kg, po administered as single dose via gavage measured after 8 hrs by LC-MS analysis; assay type: ADME, organism-based; conditions: in vivo
Outline: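 Female NSG mice, 6–10 weeks old, bearing H460 tumours (5×10^5 cells with matrigel 1:1) of 300–400 mm³. Given a single oral gavage dose of bis-hydrochloride salt in 0.5% methylcellulose. Six animals per group. Free plasma concentration taken at 8 or 24 h, given as mean with standard deviation.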

[29] = Free plasma concentration in NSG mouse xenografted with human H460 cells at 250 mg/kg, po administered as single dose via gavage measured after 8 hrs by LC-MS analysis; assay type: ADME, organism-based; conditions: in vivo
[30] = Free plasma concentration in NSG mouse xenografted with human H460 cells at 10 mg/kg, po administered as single dose via gavage measured after 24 hrs by LC-MS analysis; assay type: ADME, organism-based; conditions: in vivo
[31] = Free plasma concentration in NSG mouse xenografted with human H460 cells at 250 mg/kg, po administered as single dose via gavage measured after 24 hrs by LC-MS analysis; assay type: ADME, organism-based; conditions: in vivo
[32] = AUClast in Sprague-Dawley rat at 2 mg/kg, po administered via gavage by LC-MS/MS analysis; assay type: ADME, organism-based; set-up: route oral, time 0 - last, dose 2 mg/kg; conditions: in vivo
[33] = Cmax in Sprague-Dawley rat at 2 mg/kg, po administered via gavage by LC-MS/MS analysis; assay type: ADME, organism-based; set-up: route oral, dose 2 mg/kg; conditions: in vivo
[34] = Oral bioavailability in Sprague-Dawley rat at 2 mg/kg administered via gavage by LC-MS/MS analysis; assay type: ADME, organism-based; conditions: in vivo
[35] = Intrinsic clearance in monkey hepatocytes […] at 2 uM measured after 15 to 120 mins by LC-MS analysis; assay type: ADME, cell-based, Macaca mulatta, Hepatocyte; conditions: rhesus monkey, time 15-120 min
[36] = Intrinsic clearance in mouse hepatocytes […] at 2 uM measured after 15 to 120 mins by LC-MS analysis; assay type: ADME, cell-based, Hepatocyte; conditions: time 15-120 min
[37] = Intrinsic clearance in monkey liver microsomes assessed per kg protein at 1 uM measured up to 45 mins in presence of NADPH by LC-MS/MS analysis; assay type: ADME, Macaca mulatta, Microsome; conditions: rhesus monkey, 0.75 h
[38] = Intrinsic clearance in mouse liver microsomes assessed per kg protein at 1 uM measured up to 45 mins in presence of NADPH by LC-MS/MS analysis; assay type: ADME, Microsome; conditions: 0.75 h
[39] = human, microsomes, 0.75 h, 1 µM

Structure (SMILES)	AUClast [1]	F [2]	Cmax [3]	t1/2 [4]	Vdss [5]	AUClast [6]	Cmax [7]	F [8]	t1/2 [9]	Vdss [10]	CLint [11]	permeability [12]	permeability [13]	further results
CNC(=O)c1cn(C[C@H](F)CCc2ccc(NC(=O)Cc3cc(OC4CC(F)(F)C4)ccn3)nn2)nn1.Cl	10 µM·h	34%	2.7 µM	2.3 h	0.5 L/kg	16 µM·h	5.8 µM	48%	1.2 h	0.2 L/kg	–	–	–	–
CNC(=O)c1cn(C[C@H](F)CCc2ccc(NC(=O)Cc3cc(OC4CC(F)(F)C4)ccn3)nn2)nn1	–	–	–	–	–	–	–	–	–	–	4 mL/min/kg	20 10^-6 cm/s	1.8 10^-6 cm/s	–
CNC(=O)c1cn(CCCCc2ccc(NC(=O)Cc3cc(OCC(F)(F)F)ccn3)nn2)nn1	–	–	–	–	–	–	–	–	–	–	–	–	–	CLH [14]: 0.4 mL/min
CNC(=O)c1cn(C[C@H](F)CCc2ccc(NC(=O)Cc3cc(C(F)(F)F)cc(C)n3)nn2)nn1	23 µM·h	21%	4.5 µM	2.6 h	0.2 L/kg	24 µM·h	4.4 µM	28%	3.3 h	0.2 L/kg	9 mL/min/kg	25 10^-6 cm/s	7.7 10^-6 cm/s	–
CNC(=O)c1cn(C[C@H](F)CCc2ccc(NC(=O)Cc3cc(OC4CC(F)(F)C4)cc(C)n3)nn2)nn1.Cl.Cl	250 µM·h	> 100%	31 µM	–	–	208 µM·h	32 µM	70%	5.3 h	0.1 L/kg	–	–	–	half-life ([4]; Beagle): 5.3 h; Vd ([5]; Beagle, read-out: Vdss): 0.18 L/kg; clearance [15]: 0.59 mL/min/kg; clearance [16]: 8 mL/min/kg; Vd [17]: 0.31 L/kg; half-life [18]: 0.9 h; bioavailability [19]: 72%; Cmax [20]: 6.5 µM; AUC(0-t) [21]: 8.7 µM·h; Vd [22]: 0.27 L/kg; half-life [23]: 1 h; F [24]: 89%; Cmax [25]: 19 µM; AUClast [26]: 67 µM·h; Cp(f) [27]: 0.029 µM; Cp(f) [28]: 0.198 µM; Cp(f) [29]: 0.316 µM; Cp(f) [30]: 0.006 µM; Cp(f) [31]: 0.316 µM
CNC(=O)c1cn(C[C@H](F)CCc2ccc(NC(=O)Cc3cc(-c4cccc(OC(F)(F)F)c4)ccn3)nn2)nn1.Cl	2.5 µM·h	8%	0.58 µM	2.5 h	0.5 L/kg	–	–	–	2.7 h	1 L/kg	–	–	–	AUClast [32]: 1.2 µM·h; Cmax [33]: 0.35 µM; F [34]: 19%
CNC(=O)c1cn(C[C@H](F)CCc2ccc(NC(=O)Cc3cc(OC4CC(F)(F)C4)cc(C)n3)nn2)nn1 [IPN-60090]	–	–	–	–	–	–	–	–	–	–	7 mL/min/kg	25 10^-6 cm/s	5.2 10^-6 cm/s	CLint [35]: 12 mL/min/kg; CLint [36]: 16 mL/min/kg; CLint [37]: 21 mL/min/kg; CLint [38]: 55 mL/min/kg; CLH [39]: <= 0.7 ml/min
